This is an account of results in ChEMBL document CHEMBL2321690, “New betulinic acid derivatives for bevirimat-resistant human immunodeficiency virus type-1” (J Med Chem, 2013).

Activity calls are given as the source filed them. The calls are words filed in the database; no cut-off is given here.

For series [1], the system named is Human immunodeficiency virus 1. Kind of series: Antiviral activity against 0.001 MOI bevirimat-resistant Human immunodeficiency virus 1 NL4-3 harboring gag V362I mutant infected in human MT4 cells assessed as inhibition of viral replication measured 4 days post infection by ELISA. It counts as functional, organism-based. The settings on record: Human immunodeficiency virus 1, NL4-3, MT4, 96 h. Put shortly:
(§1)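 Mutations introduced into pNL4-3 by site-directed mutagenesis. MT4 cells infected with wild-type NL4-3 or resistant variant at 0.001 TCID50/cell in presence of graded compound concentrations. Supernatant p24 measured by ELISA on day 4 post-infection. IC50 is the concentration reducing p24 by 50%, reported as mean ± SD with the number of tests given per value.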
For orientation: An ELISA detects its analyte on a solid surface through an enzyme-linked reagent.

The subject of series [2] is Human immunodeficiency virus 1. Nature of the series: Antiviral activity against 0.001 MOI wild type Human immunodeficiency virus 1 NL4-3 infected in human MT4 cells assessed as inhibition of viral replication measured 4 days post infection by ELISA. The conditions noted are these: Human immunodeficiency virus 1, NL4-3, MT4, 96 h. It counts as functional, organism-based. Put shortly: as §1

Series [3] relates to Human immunodeficiency virus 1. Nature of the series: Antiviral activity against 0.001 MOI bevirimat-resistant Human immunodeficiency virus 1 NL4-3 harboring gag V370 deletion mutant infected in human MT4 cells assessed as inhibition of viral replication measured 4 days post infection by ELISA. The conditions noted are these: Human immunodeficiency virus 1, NL4-3, MT4, 96 h. It counts as functional, organism-based. Summed up: as §1

Another series concerns MT4. Kind of series: Cytotoxicity against human MT4 cells for 4 days. It counts as cell-based. The conditions noted are these: mt4, 96 h. Put shortly:
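MT4 cells cultured with various compound concentrations for 4 days. Viability read by a CytoTox-Glo luminescent cytotoxicity assay. CC50 is the concentration reducing viable cells by 50%.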

The test system of another series is COS. Nature of the series: (§2) Inhibition of wild type Human immunodeficiency virus 1 NL4-3 envelope glycoprotein gp160-mediated cell-cell fusion between virus-infected monkey COS cells to human TZM-bl cells after 24 hrs by luciferase reporter gene assay. It counts as cell-based. Summed up:
(§3)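 COS cells (1 × 10^6 cells/mL) electroporated (950 µF, 150 V) with vector expressing NL4-3 Env and tat, then cultured one day. Mixed with TZM-bl cells with inhibitor over a 1–10000 nM range. Luciferase (RLU) in fused cells read 24 h after mixing, expressed as % of no-compound fusion. Points are mean ± SD of three tests.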
Background: Reporter assays use an easily measured gene product as a stand-in for the process of interest.

Series [4] has as its system Human immunodeficiency virus 1. Kind of series: Antiviral activity against bevirimat-resistant Human immunodeficiency virus 1 NL4-3 harboring gag V370A mutant infected in human 293T cells assessed as inhibition of CA-SP1 cleavage measured 2 days post infection by Western blotting analysis. It counts as functional, organism-based. Summed up:
(§4)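 Provirus plasmids (pNL4-3/V370A, pNL4-3/V362I, with pNL4-3 alongside) transfected into 293T cells, and virus produced in presence of compound. Supernatant virus harvested two days after transfection. Western blot with anti-p24 monoclonal antibody (183-H12-5C) to detect accumulation of CA-SP1 (p25), indicating inhibited CA-SP1 cleavage.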
Background: Immunoblotting shows a protein as a band on a membrane.

Series [5] relates to Human immunodeficiency virus 1. Kind of series: Antiviral activity against 0.001 MOI bevirimat-resistant Human immunodeficiency virus 1 NL4-3 harboring gag T371 deletion mutant infected in human MT4 cells assessed as inhibition of viral replication measured 4 days post infection by ELISA. The settings on record: Human immunodeficiency virus 1, NL4-3, MT4, 96 h. It counts as functional, organism-based. Summed up:
as §1

For series [6], the system named is Human immunodeficiency virus 1. Nature of the series: Antiviral activity against wild type Human immunodeficiency virus 1 NL4-3 infected in human 293T cells assessed as inhibition of CA-SP1 cleavage measured 2 days post infection by Western blotting analysis. It counts as functional, organism-based. Put shortly: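 293T cells transfected with pNL4-3 proviral plasmid and cultured with compounds. Culture supernatant collected 2 days after transfection. Western blot with anti-p24 monoclonal antibody (hybridoma 183-H12-5C) detected CA-SP1 (p25) accumulation, taken as the measure of blocked CA-SP1 cleavage.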

Series [7] deals with Human immunodeficiency virus 1. Nature of the series: Antiviral activity against 0.001 MOI bevirimat-resistant Human immunodeficiency virus 1 NL4-3 harboring gag V370A mutant infected in human MT4 cells assessed as inhibition of viral replication measured 4 days post infection by ELISA. The conditions noted are these: Human immunodeficiency virus 1, NL4-3, MT4, 96 h. It counts as functional, organism-based. Summed up: as §1

Series [8] deals with Human immunodeficiency virus 1. Nature of the series: Potency index, ratio of bevirimat IC50 to compound IC50 for 0.001 MOI bevirimat-resistant Human immunodeficiency virus 1 NL4-3 harboring gag V370A mutant infected in human MT4 cells. It counts as functional.
The test system of series [9] is Human immunodeficiency virus 1. Kind of series: Antiviral activity against bevirimat-resistant Human immunodeficiency virus 1 NL4-3 harboring gag V362I mutant infected in human 293T cells assessed as inhibition of CA-SP1 cleavage measured 2 days post infection by Western blotting analysis. It counts as functional, organism-based. Put shortly:
as §4

A short description of series [10]: as §2. The settings on record: Human immunodeficiency virus 1, NL4-3, COS. It counts as cell-based. Summed up: as §3

Consider `C=C(C)[C@@H]1CC[C@]2(C(=O)O)CC[C@]3(C)[C@H](CC[C@@H]4[C@@]5(C)CC[C@H](OC(=O)CC(C)(C)C(=O)O)C(C)(C)[C@@H]5CC[C@]43C)[C@@H]12` [BEVIRIMAT], for which the IC50 (commonly the point on the concentration scale where inhibition reaches its midpoint) in series [1] was greater than 6.8 µM; in [2] it was 0.076 µM; in [3] it was greater than 6.8 µM; in [5], greater than 6.8 µM; in [7], greater than 5 µM. The CC50 (in general, the concentration at which the toxic effect on the cells reaches its halfway point) in the series on MT4 was greater than 10 µM. The inhibition entry (in the series on COS; in series [4]) was “inactive” throughout. In series [6], the inhibition entry is “Active”.

For the molecule `C=C(C)[C@@H]1CC[C@]2(C(=O)NCCCCCCCCC(=O)N[C@@H](CCC(N)=O)C(=O)OC)CC[C@]3(C)[C@H](CC[C@@H]4[C@@]5(C)CC[C@H](OC(=O)CC(C)(C)C(=O)O)C(C)(C)[C@@H]5CC[C@]43C)[C@@H]12`, the “Ratio IC50” value in [8] was 20. Moreover, the inhibition result in [9] and in series [4] was “Active” in each case. For the same molecule, the IC50 in series [1] was 0.016 µM; in series [2], 0.009 µM; in series [3], 0.32 µM; in series [5], 0.067 µM; in series [7] it was 0.16 µM. The molecule further returned a CC50 with MT4 greater than 10 µM. Further, the inhibition entry in the series with COS was “inactive”.

In series [10], `C=C(C)[C@@H]1CC[C@]2(C(=O)NCCCCCCCNC(C)=O)CC[C@]3(C)[C@H](CC[C@@H]4[C@@]5(C)CC[C@H](O)C(C)(C)[C@@H]5CC[C@]43C)[C@@H]12` had an IC50 of 0.042 µM.

On to `C=C(C)[C@@H]1CC[C@]2(C(=O)NCCCCCCCCCNC(=O)[C@H](C)NC(=O)OC(C)(C)C)CC[C@]3(C)[C@H](CC[C@@H]4[C@@]5(C)CC[C@H](OC(=O)CC(C)(C)C(=O)O)C(C)(C)[C@@H]5CC[C@]43C)[C@@H]12`, for which the IC50 is 0.05 µM in series [2] and 1.58 µM in series [7]. In addition, the CC50 in the series on MT4 was greater than 10 µM.

For `C=C(C)[C@@H]1CC[C@]2(C(=O)NCCCCCCCCNC(=O)[C@@H]3CCCN3C(=O)OC(C)(C)C)CC[C@]3(C)[C@H](CC[C@@H]4[C@@]5(C)CC[C@H](OC(=O)CC(C)(C)C(=O)O)C(C)(C)[C@@H]5CC[C@]43C)[C@@H]12`, the results for the IC50 in [2] and in series [7] were 0.04 µM and 0.95 µM, respectively. This molecule also returned a CC50 in the series on MT4 greater than 10 µM.

`C=C(C)[C@@H]1CC[C@]2(C(=O)NCCCCCCCCC(=O)N(C)CC#N)CC[C@]3(C)[C@H](CC[C@@H]4[C@@]5(C)CC[C@H](OC(=O)CC(C)(C)C(=O)O)C(C)(C)[C@@H]5CC[C@]43C)[C@@H]12`: the IC50 in [2] turned out to be 0.04 µM; in [7] it was 2.08 µM. Also, the CC50 with MT4 is greater than 10 µM.
